Assay results reported in ChEMBL document CHEMBL2417487, “Asteriscane-type sesquiterpenoids from the soft coral Sinularia capillosa” (J Nat Prod, 2013).
≈ marks a conversion by molar mass, not a printed value.

Key:
Amphibalanus amphitrite = test: Antifouling activity against barnacle Balanus amphitrite Darwin; format: functional, organism-based
How it was run: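 Barnacle nauplii were reared to cyprids at 26−28 °C and fed Chaetoceros gracilis, reaching the cyprid stage within four days. Fresh cyprids were used for testing, and the value is reported as IC50.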

BGC-823 = test: Cytotoxicity against human BGC823 cells by MTT assay; format: functional, cell-based
HepG2 = test: Cytotoxicity against human HepG2 cells by MTT assay; format: functional, cell-based
A549 = test: Cytotoxicity against human A549 cells by MTT assay; format: functional, cell-based
HCT-8 = test: Cytotoxicity against human HCT8 cells by MTT assay; format: functional, cell-based
SK-OV-3 = test: Cytotoxicity against human SKOV3 cells by MTT assay; format: functional, cell-based
[1] = Antiinflammatory activity in BALB/c mouse splenocytes assessed as inhibition of LPS-induced TNFalpha production at 10 uM after 24 hrs; format: functional; conditions: Splenocyte
How it was run: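 BALB/c mouse splenocyte suspensions were cultured in RPMI 1640 with 10% FBS. Compounds were dissolved in DMSO and given at 10 μM for 24 h, followed by LPS stimulation at 1 μg/mL. NK-007 at 100 nM served as positive control. TNF-α in culture supernatants was measured with cytometric bead array kits and reported as inhibitory rate.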

Question: With `CC(=O)CC/C=C(/C)C[C@@H]1CC(C)(C)CC1=O` as the compound, how does the EC50 (Amphibalanus amphitrite) read?
Answer: 13.9 µg/mL (≈ 58.8 µM)

Question: With `CC1=C[C@]2(O)CC(C)(C)C[C@]23O[C@@]1(O)CC[C@H]3C` as the compound, how does the IC50 (BGC-823) read?
Answer: > 10 µg/mL

Question: And the IC50 (HepG2)?
Answer: > 10 µg/mL

Question: What about the IC50 (A549) of the same compound?
Answer: > 10 µg/mL

Question: What about the IC50 (HCT-8) of the same compound?
Answer: > 10 µg/mL

Question: And the IC50 (SK-OV-3)?
Answer: > 10 µg/mL

Question: With `CC1=C[C@@]23CC(C)(C)C[C@@]2(O)[C@H](C)CC[C@@H]1O3` as the compound, how does the IC50 (BGC-823) read?
Answer: > 10 µg/mL

Question: What about the IC50 (HepG2) of the same compound?
Answer: > 10 µg/mL

Question: What about the IC50 (A549) of the same compound?
Answer: > 10 µg/mL

Question: What about the IC50 (HCT-8) of the same compound?
Answer: > 10 µg/mL

Question: And the IC50 (SK-OV-3)?
Answer: > 10 µg/mL

Question: For `CC1=CC2=CC(C)(C)C[C@@]23O[C@]1(O)CC[C@H]3C`, which IC50 (BGC-823) is on record?
Answer: > 10 µg/mL

Question: What about the IC50 (HepG2) of the same compound?
Answer: > 10 µg/mL

Question: And the IC50 (A549)?
Answer: > 10 µg/mL

Question: What about the IC50 (HCT-8) of the same compound?
Answer: > 10 µg/mL

Question: What about the IC50 (SK-OV-3) of the same compound?
Answer: > 10 µg/mL

Question: For `CC1(C)CC2=C[C@@](C)(O)[C@@]3(O)CC[C@@](C)(O)[C@]2(C1)O3`, which IC50 (BGC-823) is on record?
Answer: > 10 µg/mL

Question: And the IC50 (HepG2)?
Answer: > 10 µg/mL

Question: And the IC50 (A549)?
Answer: > 10 µg/mL

Question: And the IC50 (HCT-8)?
Answer: > 10 µg/mL

Question: And the IC50 (SK-OV-3)?
Answer: > 10 µg/mL

Question: For `CC(=O)CC/C=C(/C)CC1=CC(C)(C)CC1=O`, which IC50 (BGC-823) is on record?
Answer: > 10 µg/mL

Question: What about the IC50 (HepG2) of the same compound?
Answer: > 10 µg/mL

Question: What about the IC50 (A549) of the same compound?
Answer: > 10 µg/mL

Question: And the IC50 (HCT-8)?
Answer: > 10 µg/mL

Question: What about the IC50 (SK-OV-3) of the same compound?
Answer: > 10 µg/mL

Question: Which IC50 (BGC-823) does the source give for `C/C(=C/CC[C@H](C)O)CC1=CC(C)(C)CC1=O` here?
Answer: > 10 µg/mL

Question: What about the IC50 (HepG2) of the same compound?
Answer: > 10 µg/mL

Question: What about the IC50 (A549) of the same compound?
Answer: > 10 µg/mL

Question: What about the IC50 (HCT-8) of the same compound?
Answer: > 10 µg/mL

Question: And the IC50 (SK-OV-3)?
Answer: > 10 µg/mL

Question: For `CC(=O)/C=C1/CC(C)(C)C[C@]12OC(=O)CC[C@H]2C`, which IC50 (BGC-823) is on record?
Answer: > 10 µg/mL

Question: And the IC50 (HepG2)?
Answer: > 10 µg/mL

Question: What about the IC50 (A549) of the same compound?
Answer: > 10 µg/mL

Question: And the IC50 (HCT-8)?
Answer: > 10 µg/mL

Question: And the IC50 (SK-OV-3)?
Answer: > 10 µg/mL

Question: With `CC(=O)C[C@@H]1CC(C)(C)C=C1[C@]1(C)CCC(=O)O1` as the compound, how does the IC50 (BGC-823) read?
Answer: > 10 µg/mL

Question: And the IC50 (HepG2)?
Answer: > 10 µg/mL

Question: What about the IC50 (A549) of the same compound?
Answer: > 10 µg/mL

Question: What about the IC50 (HCT-8) of the same compound?
Answer: > 10 µg/mL

Question: What about the IC50 (SK-OV-3) of the same compound?
Answer: > 10 µg/mL

Question: Which IC50 (BGC-823) does the source give for `C[C@@H]1CCC(=O)[C@](C)(O)/C=C2/CC(C)(C)C[C@@H]21` here?
Answer: > 10 µg/mL

Question: What about the IC50 (HepG2) of the same compound?
Answer: > 10 µg/mL

Question: And the IC50 (A549)?
Answer: > 10 µg/mL

Question: And the IC50 (HCT-8)?
Answer: > 10 µg/mL

Question: What about the IC50 (SK-OV-3) of the same compound?
Answer: > 10 µg/mL

Question: And the IC50 (Amphibalanus amphitrite)?
Answer: 9.7 µM

Question: Which results are given for `C/C1=C/C2=C(CC(C)(C)[C@@H]2O)[C@H](C)CC[C@@H]1O`?
Answer: IC50 (BGC-823): > 10 µg/mL; inhibition at 10 µM [1]: 16%; IC50 (HepG2): > 10 µg/mL; IC50 (A549): > 10 µg/mL; IC50 (HCT-8): > 10 µg/mL; IC50 (SK-OV-3): > 10 µg/mL

Question: What does the source list for `C/C1=C/C2=C(CC(C)(C)[C@H]2O)[C@H](C)CC[C@@H]1O`?
Answer: IC50 (BGC-823): > 10 µg/mL; IC50 (HepG2): > 10 µg/mL; IC50 (A549): > 10 µg/mL; IC50 (HCT-8): > 10 µg/mL; IC50 (SK-OV-3): > 10 µg/mL

Question: For `C/C1=C/C2=C(CC(C)(C)C2=O)[C@H](C)CC[C@@H]1O`, which IC50 (BGC-823) is on record?
Answer: > 10 µg/mL

Question: What about the IC50 (HepG2) of the same compound?
Answer: > 10 µg/mL

Question: And the IC50 (A549)?
Answer: > 10 µg/mL

Question: What about the IC50 (HCT-8) of the same compound?
Answer: > 10 µg/mL

Question: And the IC50 (SK-OV-3)?
Answer: > 10 µg/mL

Question: What does the source list for `C/C1=C/[C@]23O[C@]2(CC(C)(C)C3=O)[C@H](C)CC[C@@H]1O`?
Answer: IC50 (BGC-823): > 10 µg/mL; IC50 (HepG2): > 10 µg/mL; IC50 (A549): > 10 µg/mL; IC50 (HCT-8): > 10 µg/mL; IC50 (SK-OV-3): > 10 µg/mL

Question: Which results are given for `C/C1=C/C2=C(CC(C)(C)C2=O)[C@H](C)CCC1=O`?
Answer: IC50 (BGC-823): > 10 µg/mL; IC50 (HepG2): > 10 µg/mL; IC50 (A549): > 10 µg/mL; IC50 (HCT-8): > 10 µg/mL; IC50 (SK-OV-3): > 10 µg/mL

Question: For `C/C1=C/C2=CC(C)(C)C[C@@]2(OO)[C@H](C)CC[C@@H]1O`, which IC50 (BGC-823) is on record?
Answer: > 10 µg/mL

Question: And the IC50 (HepG2)?
Answer: > 10 µg/mL

Question: And the IC50 (A549)?
Answer: > 10 µg/mL

Question: What about the IC50 (HCT-8) of the same compound?
Answer: > 10 µg/mL

Question: What about the IC50 (SK-OV-3) of the same compound?
Answer: > 10 µg/mL

Question: For `C/C1=C/C2=CC(C)(C)C[C@]2(OO)[C@H](C)CC[C@@H]1O`, which IC50 (BGC-823) is on record?
Answer: > 10 µg/mL

Question: And the IC50 (HepG2)?
Answer: > 10 µg/mL

Question: And the IC50 (A549)?
Answer: > 10 µg/mL

Question: What about the IC50 (HCT-8) of the same compound?
Answer: > 10 µg/mL

Question: What about the IC50 (SK-OV-3) of the same compound?
Answer: > 10 µg/mL

Question: Which results are given for `C[C@@H]1CC[C@]2(O)O[C@]13CC(C)(C)CC3=C[C@@]2(C)O`?
Answer: IC50 (BGC-823): > 10 µg/mL; inhibition at 10 µM [1]: 21%; IC50 (HepG2): > 10 µg/mL; IC50 (A549): > 10 µg/mL; IC50 (HCT-8): > 10 µg/mL; IC50 (SK-OV-3): > 10 µg/mL; IC50 (Amphibalanus amphitrite): 54 µM

Question: With `C[C@@H]1CC[C@]2(O)O[C@]13CC(C)(C)[C@H](O)C3=C[C@@]2(C)O` as the compound, how does the IC50 (BGC-823) read?
Answer: > 10 µg/mL

Question: And the IC50 (HepG2)?
Answer: > 10 µg/mL

Question: What about the IC50 (A549) of the same compound?
Answer: > 10 µg/mL

Question: What about the IC50 (HCT-8) of the same compound?
Answer: > 10 µg/mL

Question: What about the IC50 (SK-OV-3) of the same compound?
Answer: > 10 µg/mL

Question: Which results are given for `CC(=O)CC/C=C(/C)C[C@H]1CC(C)(C)CC1=O` [(-)-SINULARONE A]?
Answer: inhibition at 10 µM [1]: 23%; IC50 (Amphibalanus amphitrite): 74 µM
